Measured values: ChEMBL document CHEMBL4477178, “Biflorin, Isolated from the Flower Buds of Syzygium aromaticum L., Suppresses LPS-Induced Inflammatory Mediators via STAT1 Inactivation in Macrophages and Protects Mice from Endotoxin Shock” (J Nat Prod, 2016)
Activity calls are given as the source filed them. No cut-off for these calls is given here.

Columns and labels:
Peritoneal macrophage = assay: Antiinflammatory activity in C57BL/6 mouse peritoneal macrophages assessed as inhibition of LPS-induced nitric oxide production at 60 uM preincubated for 1 hr followed by LPS challenge for 48 hrs by Griess assay; format: functional; settings: C57BL/6, Peritoneal macrophage
Method in brief: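 Thioglycolate-elicited C57BL/6 mouse peritoneal macrophages, plated at 5 × 10^5 cells/mL and incubated overnight. Compound given at 15, 30 or 60 μM for 1 h, then LPS 10 μg/mL. Medium mixed 1:1 with Griess reagent for 10 min at room temperature, absorbance read at 540 nm, nitrite quantified against a NaNO2 standard. L-NIL 20 μM as positive control; three independent experiments.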

RAW264.7 [1] = assay: Antiinflammatory activity in mouse RAW264.7 cells assessed as inhibition of LPS-induced nitric oxide production preincubated for 1 hr followed by LPS challenge for 24 hrs by Griess assay; format: functional, cell-based
Method in brief: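 RAW 264.7 cells plated at 2 × 10^5 cells/mL and incubated overnight. Compound given at 15, 30 or 60 μM for 1 h, then LPS 10 ng/mL for 24 h. Nitrite in the medium measured by Griess reagent (10 min, room temperature, A540) against a NaNO2 standard. L-NIL 20 μM as positive control; IC50 derived; three independent experiments.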

RAW264.7 [2] = assay: Antiinflammatory activity in mouse RAW264.7 cells assessed as inhibition of LPS-induced PGE2 production preincubated for 1 hr followed by LPS challenge for 24 hrs by ELISA method; format: functional, cell-based
Method in brief: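 RAW 264.7 cells in DMEM with 10% FBS, plated at 2 × 10^5 cells/mL and incubated overnight. Pretreated with compound (15, 30 or 60 μM) for 1 h, then LPS 10 ng/mL for 24 h. PGE2 measured by competitive colorimetric ELISA, TNF-α and IL-6 by ELISA, in diluted medium. NS-398 3 μM as positive control for PGE2. Mean ± SD, three independent experiments; IC50 given for PGE2.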

RAW264.7 [3] = assay: Antiinflammatory activity in mouse RAW264.7 cells assessed as inhibition of LPS-induced iNOS mRNA expression at 60 uM after 2 to 12 hrs by qRT-PCR method; format: functional, cell-based
Method in brief: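 RAW 264.7 stimulated with LPS 10 ng/mL with or without 60 μM for 2, 4, 6 and 12 h. Total RNA (1 μg) reverse-transcribed with MuLV RT and random primer; SYBR green real-time qPCR with gene-specific primers, triplicate Ct normalized to β-actin. Mean ± SD, three independent experiments.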

[4] = Cytotoxicity against C57BL/6 mouse peritoneal macrophages assessed as cell viability at 60 uM after 24 hrs by MTT assay; format: cell-based, Peritoneal macrophage; settings: read-out: Activity
Method in brief: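 Peritoneal macrophages from thioglycolate-elicited C57BL/6 male mice (harvested by lavage after 4 days, cultured in DMEM/10% FBS) exposed 24 h up to 60 μM; viability by MTT assay.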

RAW264.7 [5] = assay: Reduction in LPS-induced NF-kappa B activity in mouse RAW264.7 cells at 15 to 60 uM preincubated for 1 hr followed by LPS challenge for 12 hrs by luciferase reporter gene assay; format: cell-based
[6] = biological target: T1, Signal transducer and activator of transcription 1 (Mus musculus) (UniProt P42225); assay: Inhibition of LPS-induced STAT1 phosphorylation at Y701 in mouse RAW264.7 cells at 15 to 60 uM preincubated for 1 hr followed by LPS challenge for 120 mins by Western blot analysis; format: cell-based
T1 sequence (whole entry): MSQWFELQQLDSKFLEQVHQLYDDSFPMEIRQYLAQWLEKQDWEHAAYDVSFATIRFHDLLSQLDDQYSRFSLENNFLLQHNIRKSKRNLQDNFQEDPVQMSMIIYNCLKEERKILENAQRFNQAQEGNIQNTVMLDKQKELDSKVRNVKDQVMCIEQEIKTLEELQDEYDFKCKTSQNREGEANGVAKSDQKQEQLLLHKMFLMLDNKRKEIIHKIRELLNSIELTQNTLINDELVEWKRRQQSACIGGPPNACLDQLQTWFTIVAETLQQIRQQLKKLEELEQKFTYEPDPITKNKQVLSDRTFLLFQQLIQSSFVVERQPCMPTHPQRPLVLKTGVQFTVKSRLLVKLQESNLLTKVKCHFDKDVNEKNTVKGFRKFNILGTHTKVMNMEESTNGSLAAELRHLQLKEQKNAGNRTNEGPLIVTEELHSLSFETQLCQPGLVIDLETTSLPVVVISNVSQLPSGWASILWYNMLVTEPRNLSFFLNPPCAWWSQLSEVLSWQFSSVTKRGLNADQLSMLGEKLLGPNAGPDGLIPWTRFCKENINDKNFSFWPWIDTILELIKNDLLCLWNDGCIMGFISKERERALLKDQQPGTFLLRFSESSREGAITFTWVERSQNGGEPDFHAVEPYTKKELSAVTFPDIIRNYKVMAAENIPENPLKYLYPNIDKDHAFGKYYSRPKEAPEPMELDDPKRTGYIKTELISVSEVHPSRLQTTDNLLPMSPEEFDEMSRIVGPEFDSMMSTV
Method in brief: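 RAW 264.7 pretreated 1 h at 15, 30 or 60 μM, then LPS 10 ng/mL: 120 min for p-STAT1 Y701, 15 min for p-STAT1 S727, 120 min for p-STAT3 Y705. Western blot with phospho-specific and total STAT1/STAT3 antibodies, β-actin control; three independent experiments.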

[7] = biological target: MAP kinase p38 (Mus musculus) (UniProt P47811+O08911+Q9WUI1+Q9Z1B7); assay: Inhibition of LPS-induced p38 MAPK phosphorylation in mouse RAW264.7 cells preincubated for 1 hr followed by LPS challenge for 30 mins by Western blot analysis; format: cell-based
Method in brief: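 RAW 264.7 pretreated 1 h at 15, 30 or 60 μM, then LPS 10 ng/mL for 30 min. Lysates Western-blotted for p-p38, p38, p-JNK, JNK, p-ERK, ERK with β-actin control; ECL, densitometry. Three independent experiments.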

Mus musculus [8] = assay: Inhibition of LPS-induced TNF-alpha mRNA expression in C57BL/6 mouse liver at 10 mg/kg, ip pretreated for 1 hr followed by LPS challenge for 6 hrs by qRT-PCR method; format: functional, organism-based
Method in brief: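 Male C57BL/6 mice given 10 mg/kg i.p. or vehicle 1 h before LPS (Salmonella enterica, 25 mg/kg i.p.); liver collected 6 h after LPS, frozen at −80 °C. Liver mRNA by SYBR qRT-PCR normalized to β-actin; protein by Western blot for p-STAT1 (Y701, S727). Eight mice per group; mean ± SD.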

Mus musculus [9] = assay: Protection against LPS-induced mortality in C57BL/6 mouse assessed as lethality level at 5 to 10 mg/kg, ip pretreated for 1 hr followed by LPS challenge measured every 12 hrs for 96 hrs post challenge; format: functional
Method in brief: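 Male C57BL/6 mice (6 weeks) given compound i.p. (5 or 10 mg/kg) or vehicle 1 h before i.p. LPS (Salmonella enterica, 25 mg/kg). Water only for 12 h beforehand. Survival checked every 12 h for 96 h; n = 5 per group.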

## Cc1cc(=O)c2c(O)c([C@@H]3O[C@H](CO)[C@@H](O)[C@H](O)[C@H]3O)c(O)cc2o1 [BIFLORIN]
Peritoneal macrophage
  inhibition at 60 µM: 55.9%
RAW264.7 [1]
  IC50: 51.7 µM
RAW264.7 [2]
  IC50: 37.1 µM
RAW264.7 [3]
  inhibition: Active
[4]
  viability at 24 h, 60 µM: 90.4%
RAW264.7 [5]
  inhibition: inactive
[6]
  inhibition: Active
[7]
  inhibition: Dose-dependent effect
Mus musculus [8]
  inhibition: Active
Mus musculus [9]
  mortality: 40 - 60%
